This passage reports IC50, inhibition and Activity results from ChEMBL document CHEMBL1914446, “Pharmacophore identification, virtual screening and biological evaluation of prenylated flavonoids derivatives as PKB/Akt1 inhibitors” (Eur J Med Chem, 2011).

Calls of active or inactive are those of the source. The rule behind the calls is not given here.

In test [1] the target is T1, RAC-alpha serine/threonine-protein kinase (Homo sapiens, UniProt P31749). The test can be described thus: Inhibition of GST-tagged PKB/Akt1 incubated for 5 mins before eNOS substrate and ATP addition measured after 30 mins by kinase assay.
T1 sequence (P31749 whole entry): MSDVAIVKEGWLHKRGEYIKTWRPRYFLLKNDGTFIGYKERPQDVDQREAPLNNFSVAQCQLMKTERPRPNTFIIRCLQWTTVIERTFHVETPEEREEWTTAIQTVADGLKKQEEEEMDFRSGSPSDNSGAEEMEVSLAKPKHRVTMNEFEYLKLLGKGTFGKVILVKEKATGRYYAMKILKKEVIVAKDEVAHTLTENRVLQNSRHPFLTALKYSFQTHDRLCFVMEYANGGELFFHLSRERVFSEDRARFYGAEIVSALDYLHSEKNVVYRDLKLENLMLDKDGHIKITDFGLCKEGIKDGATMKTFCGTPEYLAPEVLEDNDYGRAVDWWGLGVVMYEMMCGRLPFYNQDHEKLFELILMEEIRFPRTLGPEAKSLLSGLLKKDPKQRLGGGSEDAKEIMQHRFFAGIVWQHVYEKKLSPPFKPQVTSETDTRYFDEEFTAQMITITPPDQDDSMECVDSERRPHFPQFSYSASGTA
The target in test [2] is T1, RAC-alpha serine/threonine-protein kinase. The test can be described thus: Inhibition of GST-tagged PKB/Akt1 incubated for 5 mins before eNOS substrate and ATP addition at > 50 uM measured after 30 mins by kinase assay. In a few lines:
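HTScan PKB/Akt1 kit: active recombinant GST-Akt1 (4 ng) in kinase buffer (Tris-HCl pH 7.5, MgCl2, β-glycerophosphate, Na3VO4, DTT) preincubated with compound or DMSO vehicle 5 min at room temperature. ATP/substrate cocktail with eNOS substrate added. Reaction stopped with 50 mM EDTA (pH 8.0); activity read per kit instructions. H-89 as positive control.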

The test system of test [3] is OVCAR-8. The test can be described thus: Decrease in GSK3-beta protein level in human OVCAR8 cells at 20 uM by Western blot analysis. It counts as functional, cell-based. In a few lines: (§1)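 OVCAR-8 cells treated, harvested, washed in ice-cold PBS and lysed in immunoprecipitation buffer with NaF, β-glycerophosphate, detergents and PMSF. Debris pelleted at 13,000 rpm for 30 min at 4 °C; protein measured by Bradford. Immunoblots probed for phospho-Akt Ser-473, phospho- and total GSK3, with GAPDH.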

The subject of the next test is PC-3. The test can be described thus: Antiproliferative activity against human PC3 after 72 hrs by MTT assay. It counts as functional, cell-based. Conditions: PC-3, 72 h. In outline: (§2)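 MTT read-out: cells seeded at 4000 per well, attached overnight, exposed to compound over 1.0–100.0 µM for 72 h. MTT solution (5.0 mg/ml) added for a further 4 h at 37 °C, formazan dissolved in DMSO, absorbance at 570 nm. Triplicate wells in three independent experiments; IC50 from dose–effect analysis.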

Test [4] deals with OVCAR-8. The test can be described thus: Antiproliferative activity against human OVCAR8 after 72 hrs by MTT assay. It counts as functional, cell-based. Conditions: OVCAR-8, 72 h. In outline: as §2
A further test deals with HL-60. The test can be described thus: Antiproliferative activity against human HL60 after 72 hrs by MTT assay. It counts as functional, cell-based. To be noted: HL-60, 72 h. In outline: as §2
In test [5] the test system is OVCAR-8. The test can be described thus: Induction of apoptosis in human OVCAR8 cells assessed as apoptotic cells at 20 uM after 72 hrs by Annexin V-FITC/propidium iodide staining-based FACS analysis. The test is classed as functional. In outline:
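OVCAR-8 cells (5 × 10^4 cells/ml) cultured in flasks and treated with vehicle or compound. After treatment, cells harvested and washed twice in ice-cold PBS, then stained with Annexin V-FITC/propidium iodide and analysed by flow cytometry.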

Test [6] relates to OVCAR-8. The test can be described thus: Down regulation of PKB/Akt phosphorylation at Ser-473 in human OVCAR8 cells at 20 uM by Western blot analysis. It counts as functional, cell-based. In a few lines: as §1
Test [7] has as its system OVCAR-8. The test can be described thus: Inhibition of PKB/Akt in human OVCAR8 cells assessed as decrease of GSK3-beta phosphorylation at 20 uM after Western blot analysis. The test is classed as cell-based. In outline:
as §1

For the molecule `O=c1cc(CSc2nnc(O)n2C2Cc3ccccc3C2)c2ccc(O)cc2o1`, the IC50 entry in [1] is “Not Active”.
As to `CC(C)=CCc1c(O)cc(O)c(C(=O)/C=C/c2ccc(O)cc2)c1O` [DEMETHYLXANTHOHUMOL], the 50% inhibitory concentration (IC50) in test [1] (read-out: IC50) is 144 µM.
Molecule `CC(=O)Nc1cccc(-n2nnc(SCC(=O)NCc3cccs3)n2)c1` returned an inhibition in test [2] of 19.6%. Further, in [1] (read-out: IC50), the IC50 is more than 50 µM.
As to `CC(C)=CCc1c(O)cc(O)c2c(=O)cc(-c3ccc(O)c(O)c3)oc12`, the outcome in the test with OVCAR-8 [3] was inactive. The 50% inhibitory concentration (IC50) in test [1] (read-out: IC50) came to 3.9 µM; in the test on PC-3 it was 18.6 µM; in the test with OVCAR-8 [4], 16.6 µM; in the test with HL-60 it was 3.31 µM. Besides, in the test with OVCAR-8 [5], the Activity turned out to be 49.11%. In the test on OVCAR-8 [6], the result was Active. Besides, the inhibition result in the test with OVCAR-8 [7] is “Active”.
With `Cc1ccc(S(=O)(=O)OC[C@H]2O[C@@H](n3cnc4c(=O)[nH]c(NC(=O)C(C)C)nc43)C[C@H]2O)cc1`, the IC50 result in test [1] is “Not Active”.
In the case of `CC(C)=CCc1c(O)cc2oc(-c3ccc(O)cc3O)cc(=O)c2c1O`, the IC50 in [1] (read-out: IC50) turned out to be 54.5 µM.
Same read-out and setting: then `CC(C)=CCc1cc(C(=O)/C=C/c2cccc(O)c2)c(O)cc1O`, with 85.9 µM.
Turning to `CC(C)=CCc1cc2c(=O)cc(-c3ccc(O)cc3O)oc2cc1O`, the IC50 entry in test [1] is reported as “Not Active”.
Regarding `CC(C)=CCc1c(O)cc2oc(-c3ccc(O)c(O)c3)cc(=O)c2c1O`, the outcome in the test with OVCAR-8 [3] was inactive. Besides, the IC50 in test [1] (read-out: IC50) was determined as 5.4 µM; in the test with PC-3, 14.6 µM; with OVCAR-8 [4], 23.8 µM; in the test with HL-60 it was 2.5 µM. The Activity in the test on OVCAR-8 [5] came to 40.19%. The outcome in the test on OVCAR-8 [6] was Active. In addition, the inhibition result with OVCAR-8 [7] was “Active”.
